Screening results: PubChem, several laboratories
Hits are enriched below; roughly 1.8% of the tested compounds scored in any of these assays.
PAD4 inh = inhibitors of human PAD4. Q9UM07. recombinant PAD4, RCA probe fluorescence polarization. inhibition, % at 6.36 µM. actives 0.41% (n = 330,000). AID 485272;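 active = percent inhibition above a cutoff equal to the mean of all tested compounds plus 3 SD, cut at about 15% in these data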;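 also: 0% = PAD4 with RCA probe and DMSO and 100% = probe without PAD4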
TDP2 absorb = TDP2 (human) inhibition, absorbance primary screen; O95551; recombinant TDP2, T5PNP hydrolysis, p-nitrophenol absorbance 415 nm; inhibition, % at 12.8 µM; actives 0.34% (n = 370,000); AID 720702;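 active = inhibition above the mean of all tested compounds plus 3 SD, set per campaign, cut at about 25% in these data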;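 also: 0% = DMSO with enzyme and 100% = buffer with substrate but no TDP2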
Target sequence (O95551 whole entry, looked up): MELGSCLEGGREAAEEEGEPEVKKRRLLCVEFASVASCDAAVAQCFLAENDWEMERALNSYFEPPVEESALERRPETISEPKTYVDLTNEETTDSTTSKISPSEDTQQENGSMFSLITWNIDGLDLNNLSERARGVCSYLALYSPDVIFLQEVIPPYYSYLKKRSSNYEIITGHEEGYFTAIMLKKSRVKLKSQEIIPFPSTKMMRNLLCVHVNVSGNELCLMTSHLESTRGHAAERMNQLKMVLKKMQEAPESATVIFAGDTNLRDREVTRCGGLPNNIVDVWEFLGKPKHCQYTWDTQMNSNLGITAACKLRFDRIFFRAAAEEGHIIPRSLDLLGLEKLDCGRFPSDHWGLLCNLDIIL
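Assay system: recombinant human TDP2 / Reagent: T5PNP substrate at 5 mM, a TopII-DNA adduct mimic / Measured by: epi absorbance from released p-nitrophenol / Evaluation: % inhibition relative to enzyme-containing and enzyme-free wells / Control set: enzyme-free and DMSO wells / Replicates: each compound tested once, singlicate / Schedule: enzyme reaction with compound for 2 h at 37 °C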
CTSL1 counter = cathepsin L1 inhibition, PFM18AAP counter-screen; actives 0.49% (n = 300,000); recombinant F. hepatica cathepsin L1, Z-Leu-Arg-MCA fluorescence; inhibition, % at 5.96 µM; AID 1906;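 active = inhibition above the mean of all tested compounds plus 3 SD, set per screening campaign, cut at about 17% in these data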;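 also: 0% = plate median of test compound wells and 100% = 1 µM Z-Phe-Ala-diazomethylketone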
Apaf-1 inh = blocks human Apaf-1 apoptosome activity; AID 489030; actives 0.71% (n = 330,000); reconstituted apoptosome caspase-3 activity, DEVD-Rh110 fluorescence; inhibition, % at 20 µM; O14727; active = inhibition of at least 40% at 20 µM;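 also: plate controls were DMSO wells for no effect and DEVD-CHO caspase inhibitor wells for full effect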
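Material: reconstituted apoptosome with Apaf-1, cytochrome c, caspase-9, procaspase-3, dATP; medium: pH 7.5 Hepes buffer with CHAPS, BSA, DTT; also added: cytochrome c and DEVD-Rh110 substrate; timing: 30 min plus 50 min, RT; signal: Rh110 fluorescence intensity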
GSTO1 inh = GSTO1 inhibition, counter-screen for RBBP9 inhibitors | P78417 | recombinant GSTO1, activity-based probe fluorescence polarization | inhibition, % at 5.96 µM | actives 1.1% (n = 300,000);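 active = inhibition above the campaign mean inhibition plus 3 SD, cut at about 35% in these data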;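 also: 0% = GSTO1-1 with DMSO and 100% = wells lacking GSTO1-1 enzyme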
Target sequence (P78417 whole entry, looked up): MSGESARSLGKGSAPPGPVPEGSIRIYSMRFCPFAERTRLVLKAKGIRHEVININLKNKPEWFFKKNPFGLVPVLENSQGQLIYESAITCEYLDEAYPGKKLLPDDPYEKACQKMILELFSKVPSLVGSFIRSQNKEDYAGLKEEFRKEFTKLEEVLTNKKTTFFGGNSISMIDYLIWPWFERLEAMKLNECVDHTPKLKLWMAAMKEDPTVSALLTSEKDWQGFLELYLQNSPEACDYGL
* marks the source's active call; other numbers are inactive results; . = not tested or not shown.

SMILES	PAD4 inh	TDP2 absorb	CTSL1 counter	Apaf-1 inh	GSTO1 inh
CCCN(CCC)CCNC(=O)C(NS(=O)(=O)c1ccc2c(c1)CCC(=O)N2)c1ccccc1 (stereo not given)	2	.	31*	-20	6
COc1ccc2c(c1)[C@@]1(NCCc3c1[nH]c1ccc(OC)cc31)C(=O)N2C	.	0	.	.	.
COc1cccc(OCC(O)CN2CCC(CN3C(=O)c4cccc5cccc(c45)C3=O)CC2)c1 (stereo not given)	-2	7	33*	11	1
C[C@H]1CCC/C=C/C(=O)c2c(cc(O)c(Cl)c2O)CC(=O)O1	.	3	.	.	.
Cc1[nH]n(-c2ccccc2)c(=O)c1/C=N/N1CCOCC1	-13	17	11	26	-11
CC(C)(C)c1ccc(O)c(N=Cc2cc(Br)ccc2O)c1	-3	15	-4	13	35*
COc1ccc(C2CC(=O)Oc3cc(OC)ccc32)cc1 (stereo not given)	-4	1	.	8	.
COc1ccc(-n2nc(C(=O)N3CCC(N4CCCCC4)CC3)c3c4ccccc4n(C)c3c2=O)cc1	-5	9	19*	0	-3
CCOC(=O)/C=C(\C)Sc1cc(O)c2ccccc2c1O	.	59*	.	.	.
Cc1ccc(C)c(NC(=O)Cc2nc(CCl)cs2)c1	0	3	2	-12	95*
Nc1cc(CN2C(=O)c3ccccc3C2=O)cc(Cl)c1O	-5	-7	25*	5	18
COc1ccc(S[C@]2(C(=O)N3CCCC3)CC(=O)N(c3ccsc3)[C@@H]2c2ccc(OC)cc2)cc1	.	-4	.	.	.
COc1ccccc1CNC(=O)CCS(=O)(=O)c1ccc(Cl)cc1	0	-5	29*	10	1
CC(=O)c1cc(-c2ccccc2)n(CC(=O)NCc2ccc(F)cc2)c1C	.	11	.	.	.
CCOc1ccc(C2C3=C(CCCC3=O)Nc3ccc4ncccc4c32)cc1 (stereo not given)	1	-14	-3	-9	7
O=C(O[C@@H]1OC2COC(=O)c3cc(O)c(O)c(O)c3-c3c(cc(O)c(O)c3O)C(=O)O[C@@H]([C@H]1O)[C@@H]2O)c1cc(O)c(O)c(O)c1	10	.	-2	.	73*
CCc1ccc(-n2ncc(Cl)c(Oc3ccc(OC)cc3)c2=O)cc1	.	-4	.	.	.
NC(=S)N/N=C/c1ccc(-c2ccc([N+](=O)[O-])cc2)o1	-4	-11	22*	8	11
O=c1cc(-c2ccc(C3CCCCC3)cc2)[nH][nH]1	-18	3	-3	22	19
COc1ccc(-c2nnc(SCC(=O)NN=C/C=C\c3ccco3)n2-c2ccc(OC)cc2)cc1	.	3	.	.	.
O=C(CC12CC3CC(CC(C3)C1)C2)NCc1ccccc1	1	-8	1	8	12
Nc1cc(N2CCCC2)c(Cl)cc1[N+](=O)[O-]	-3	-9	8	43*	-2
Cc1ccc(/C=N\NC(=O)/C(=C\Nc2nccc(C)n2)NC(=O)c2ccccc2)cc1	-3	2	22*	-15	2
COc1cccc(/C=N/Nc2ncnc3c2[nH]c2ccc(C)cc23)c1OC	0	10	-2	8	37*
CCN(CC)c1cc2nonc2c2nonc12	-1	-9	0	-15	3
SMILES	PAD4 inh	TDP2 absorb	CTSL1 counter	Apaf-1 inh	GSTO1 inh
Brc1ccc(CN2CCSCC2)cc1	8	-7	0	-18	0
CC1(C)CC(=O)C2=C(C1)OC(N)=C(C#N)C2C#Cc1ccccc1 (stereo not given)	3	-3	0	14	35*
COC(=O)c1cc2c(c3c4cc(F)ccc4n(S(=O)(=O)c4ccc(OC)cc4)c13)C(=O)N(Cc1ccccc1OC)C2	.	5	.	.	.
Cc1cc(C(=O)OCC(=O)c2ccc(Cl)c([N+](=O)[O-])c2)c2cccc(C)c2n1	-1	3	-2	12	37*
CCOC(=O)CNc1nc(C#N)nc(N2CCOCC2)n1	7	5	23*	-8	4
c1cc2c3c(cccc3c1)NC1(CCCCC1)N2	-13	14	0	22	16
CCN(CC)CCOc1ccc(/C(=C(\Cl)c2ccccc2)c2ccccc2)cc1	-2	-2	6	66*	3
COC(=O)[C@]12C[C@H](CC(=O)N3CCOCC3)C(=O)N(Cc3cccc4ccccc34)C1=C[C@H](C1CCCC1)O[C@@H]2C	.	-1	.	.	.
COc1ccc(CNC(=O)O[C@H]2CC[C@@]34CCCN3C(=O)CCC[C@H]4[C@H]2C)cc1OC	.	6	.	.	.
CCCCCCCCN1C(=O)[C@@H](CC(=O)NCCCOCCCC)C[C@@]2(C(=O)OC)C1=C[C@H](C(C)C)O[C@@H]2C1CC1	.	-3	.	.	.
O=C(COc1ccc(C(=O)c2ccc(F)cc2)cc1)NCc1ccc(F)cc1	-1	0	-2	12	3
CCCN1C(=O)/C(=C2/C=Cc3ccccc3N2CC)SC1=S	1	-17	1	18	8
CC(=O)N1CCc2cc(S(=O)(=O)NCCC(=O)NCc3ccccc3)ccc21	.	-1	.	.	.
COc1ccc(OC)c(C2CC(=O)N3CN(c4ccccc4)CSC3=C2C#N)c1 (stereo not given)	1	-2	4	14	13
COc1cc(CNc2ccc(N3CCCC3)cc2)ccc1OCc1ccccc1	-15	-5	-1	.	53*
C#CCOCCOCCOCCNc1nc(N2CCN(C(=O)CCCCCCCCCCNC(=O)[C@@H](CCSC)n3cc(CCO)nn3)CC2)nc(N2CCN(C(=O)CCCCCCCCCCNC(=O)[C@H]([C@@H](C)CC)n3cc(CCCCCN)nn3)CC2)n1	-3	.	2	51*	5
CCN(CC)CCN(C(=O)CCS(=O)(=O)c1ccccc1)c1nc2c(C)cc(C)cc2s1	0	-3	40*	4	3
O=C1CCCC2=C1C(c1ccc(O)c(O)c1)c1c(ccc3ncccc13)N2 (stereo not given)	-9	0	-7	21	75*
CC(C)c1ccc(C2CC(c3ccc(Br)cc3)=NN2C(N)=S)cc1 (stereo not given)	2	-7	20*	11	1
CN(C)CCCNS(=O)(=O)c1ccc(N2CCC(c3ccc(Cl)cc3)=N2)cc1	-2	1	8	73*	0
COc1ccc(Oc2c(C)oc3c(CN(C)C)c(O)ccc3c2=O)cc1	-3	-5	0	-1	6
O=C(NC1CCN(CC(=O)N(c2ccccc2)c2ccccc2)CC1)c1ccc([N+](=O)[O-])cc1	0	0	0	5	6
